The values that follow come from ChEMBL document CHEMBL3259662 (ACS Med Chem Lett, 2014).

The test system of data set [1] is Candida albicans. The data set is described as follows: Antifungal activity against Candida albicans by CLSI method. The data set is classed as functional, organism-based.
Data set [2] has as its system Aspergillus fumigatus. The data set is described as follows: Antifungal activity against Aspergillus fumigatus by CLSI method. The data set is classed as functional, organism-based.
The subject of data set [3] is Escherichia coli. The data set is described as follows: Antibacterial activity against Escherichia coli ATCC 35218 after 16 to 20 hrs by CLSI method. The data set is classed as functional, organism-based.
The test system of data set [4] is Nakaseomyces glabratus. The data set is described as follows: Antifungal activity against Candida glabrata by CLSI method. The data set is classed as functional, organism-based.
In data set [5] the test system is Pichia kudriavzevii. The data set is described as follows: Antifungal activity against Candida krusei by CLSI method. The data set is classed as functional, organism-based.
Data set [6] has as its system Cryptococcus neoformans. The data set is described as follows: Antifungal activity against Cryptococcus neoformans ATCC 90113 after 70 to 74 hrs by CLSI method. Conditions: for IC50 / MIC: Cryptococcus neoformans, ATCC 90113. The data set is classed as functional, organism-based. An outline of the steps: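 Growth inhibition of C. neoformans per the CLSI protocol. […] MIC is the lowest test concentration with no detectable growth. MFC is the lowest concentration killing 100% of the organism.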

Data set [7] concerns SK-MEL. The data set is described as follows: Cytotoxicity against human SK-MEL cells assessed as cell viability after 48 hrs by neutral red uptake assay. The data set is classed as cell-based. An outline of the steps:
(§1)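 Neutral red uptake assay in human cancer lines SK-MEL, KB, BT-549 and SK-OV-3 and in noncancerous mammalian kidney cells VERO and LLC-PK1. The highest tested concentration was 10 μg/mL.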

Data set [8] relates to KB. The data set is described as follows: Cytotoxicity against human KB cells assessed as cell viability after 48 hrs by neutral red uptake assay. The class given is cell-based. An outline of the steps: as §1
The subject of data set [9] is BT-549. The data set is described as follows: Cytotoxicity against human BT549 cells assessed as cell viability after 48 hrs by neutral red uptake assay. Conditions: bt-549, 48 h. The data set is classed as cell-based. An outline of the steps: as §1
For data set [10], the system named is SK-OV-3. The data set is described as follows: Cytotoxicity against human SKOV3 cells assessed as cell viability after 48 hrs by neutral red uptake assay. The data set is classed as cell-based. Conditions: sk-ov-3, 48 h. An outline of the steps:
as §1

The test system of data set [11] is Vero. The data set is described as follows: Cytotoxicity against African green monkey Vero cells assessed as cell viability after 48 hrs by neutral red uptake assay. The class given is cell-based. Conditions: chlorocebus sabaeus. An outline of the steps: as §1
Data set [12] relates to LLC-PK1. The data set is described as follows: Cytotoxicity against pig LLC-PK1 cells assessed as cell viability after 48 hrs by neutral red uptake assay. The data set is classed as cell-based, Sus scrofa. Conditions: llc-pk1, 48 h. An outline of the steps:
as §1

Data set [13] is described as follows: Selectivity index, ratio of cytotoxicity for human SK-MEL cells to IC50 for Cryptococcus neoformans ATCC 90113. The class given is toxicity, cell-based. Conditions: read-out: Selectivity Index.
Data set [14] is described as follows: Selectivity index, ratio of cytotoxicity for human KB cells to IC50 for Cryptococcus neoformans ATCC 90113. The class given is toxicity, cell-based. Conditions: read-out: Selectivity Index.
A short description of data set [15]: Selectivity index, ratio of cytotoxicity for human BT549 cells to IC50 for Cryptococcus neoformans ATCC 90113. Conditions: read-out: Selectivity Index. The class given is toxicity, cell-based, BT-549.
Data set [16] can be described thus: Selectivity index, ratio of cytotoxicity for human SKOV3 cells to IC50 for Cryptococcus neoformans ATCC 90113. The class given is toxicity, cell-based, SK-OV-3. Conditions: read-out: Selectivity Index.
The nature of data set [17]: Selectivity index, ratio of cytotoxicity for African green monkey Vero cells to IC50 for Cryptococcus neoformans ATCC 90113. Conditions: read-out: Selectivity Index. The data set is classed as toxicity, cell-based.
A short description of data set [18]: Selectivity index, ratio of cytotoxicity for pig LLC-PK1 cells to IC50 for Cryptococcus neoformans ATCC 90113. The class given is toxicity, cell-based. Conditions: read-out: Selectivity Index.
Data set [19] is described as follows: Retention time of the compound by reverse phase HPLC analysis. The class given is physicochemical. The essentials:
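Reverse-phase HPLC on a C-18 column (25 cm × 4.6 mm, 5 μM) at 1 mL/min over 40 min. The gradient ran 85−5% with A = 0.1% TFA in H2O and B = 0.1% TFA in CH3CN. Detection was at 220 nm.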

Data set [20] has as its system Cryptococcus neoformans. The data set is described as follows: Antifungal activity against Cryptococcus neoformans ATCC 90113 at 20 ug/ml after 70 to 74 hrs by CLSI method. The data set is classed as functional, organism-based. The essentials:
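C. neoformans screened per the CLSI protocol at the highest tested concentration of 20 μg/mL. Compounds showing no activity at this level were scored not active.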

In brackets after ≈: the same amount, converted by molar mass. Activity calls are given as the source filed them. Peptide text beside a SMILES is read from it. * marks the point of attachment. Boc = CC(C)(C)OC(=O)*; NHBn = c1ccc(CN*)cc1 Bounds are passed on as bounds.

Take `COC(=O)[C@H](CCCNC(=N)N)NC(=O)[C@H](Cc1c[nH]c(-c2ccc(-c3ccccc3)cc2)n1)NC(=O)[C@H](CCCNC(=N)N)NC(=O)OC(C)(C)C`: the result in [1], in data set [2], in data set [3], in data set [4] and in data set [5] was inactive. Moreover, in [6], the MFC100 was found to be 1.25 µg/mL (≈ 1.7 µM). The same compound showed an IC50 in data set [6] of 0.8 µg/mL (≈ 1.09 µM). This compound displayed a minimal inhibitory concentration (MIC) in data set [6] of 1.25 µg/mL (≈ 1.7 µM). Besides, the Activity in data set [7], in [8], in data set [9], in data set [10], in data set [11] and in data set [12] was over 10 µg/mL in each case. Also, the selectivity ratio in data set [13], in data set [14], in [15], in data set [16], in [17] and in [18] was over 12.5 in each case. For the same compound, in data set [19], the Retention_time is 18.64 min.
As to `CC(C)(C)OC(=O)N[C@@H](CCCNC(=N)N)C(=O)N[C@@H](Cc1c[nH]cn1)C(=O)N[C@@H](CCCNC(=N)N)C(=O)NCc1ccccc1` (Boc-Arg-His-Arg-NHBn), the outcome in [1], in data set [2], in [3], in data set [4] and in data set [5] was inactive. The compound also displayed an MFC100 in data set [6] of 10 µg/mL (≈ 15.2 µM). In data set [6], this compound returned an IC50 of 5.35 µg/mL (≈ 8.15 µM). The MIC in [6] came out at 10 µg/mL (≈ 15.2 µM). The Activity in [7], in data set [8], in data set [9], in data set [10], in [11] and in data set [12] was over 10 µg/mL throughout. Also, the selectivity ratio in data set [13], in data set [14], in data set [15], in data set [16], in [17] and in data set [18] was over 1.8 in each case. Besides, the Retention_time in data set [19] was found to be 16.41 min.
Regarding `N=C(N)NCCC[C@H](NC(=O)[C@H](Cc1c[nH]cn1)NC(=O)[C@@H](N)CCCNC(=N)N)C(=O)NCc1ccccc1` (H-Arg-His-Arg-NHBn), the outcome in data set [1], in [2], in data set [3], in data set [4], in [5] and in data set [20] was inactive. Also, the Activity in [7], in data set [8], in [9], in data set [10], in data set [11] and in [12] was over 10 µg/mL each time.
In the case of `Cc1ccc(-c2nc(C[C@H](NC(=O)[C@H](CCCNC(=N)N)NC(=O)OC(C)(C)C)C(=O)N[C@@H](CCCNC(=N)N)C(=O)NCc3ccccc3)c[nH]2)cc1`, the outcome in data set [1], in [2], in data set [3], in [4] and in data set [5] was inactive. The compound also came in with an MFC100 in data set [6] of 2.5 µg/mL (≈ 3.35 µM). The compound further yielded an IC50 in [6] of 2.15 µg/mL (≈ 2.88 µM). The compound also gave an MIC in [6] of 2.5 µg/mL (≈ 3.35 µM). The Activity in [7], in data set [8], in [9], in [10], in data set [11] and in data set [12] was over 10 µg/mL in each case. For the same compound, the selectivity ratio in data set [13], in [14], in data set [15], in [16], in data set [17] and in [18] was over 4.6 throughout. In data set [19], the Retention_time turned out to be 19.41 min.
As for `CC(C)(C)OC(=O)N[C@@H](CCCNC(=N)N)C(=O)N[C@@H](Cc1c[nH]c(-c2ccccc2)n1)C(=O)N[C@@H](CCCNC(=N)N)C(=O)NCc1ccccc1`, the outcome in [1], in data set [2], in [3], in [4] and in data set [5] was inactive. The same compound showed an MFC100 in data set [6] of 1.25 µg/mL (≈ 1.71 µM). The compound further showed a 50% inhibitory concentration (IC50) in data set [6] of 0.67 µg/mL (≈ 0.914 µM). In addition, it took 1.25 µg/mL (≈ 1.71 µM) to inhibit growth in data set [6] (MIC). In addition, the Activity in data set [7], in data set [8], in data set [9], in data set [10], in data set [11] and in data set [12] was over 10 µg/mL in each case. In addition, the selectivity ratio in [13], in data set [14], in [15], in data set [16], in [17] and in [18] was over 14.9 throughout. Also, in data set [19], the Retention_time is reported as 17.63 min.
Turning to `COC(=O)[C@H](CCCNC(=N)N)NC(=O)[C@H](Cc1c[nH]c(-c2ccccc2)n1)NC(=O)[C@@H](N)CCCNC(=N)N`, the result in [1], in data set [2], in data set [3], in data set [4], in [5] and in [20] was inactive. Further, the Activity in [7], in [8], in data set [9], in data set [10], in data set [11] and in data set [12] was over 10 µg/mL in each case.
For `COC(=O)[C@H](CCCNC(=N)N)NC(=O)[C@H](Cc1c[nH]c(-c2ccc(OC)cc2)n1)NC(=O)[C@H](CCCNC(=N)N)NC(=O)OC(C)(C)C`, the result in data set [1], in data set [2], in data set [3], in [4] and in [5] was inactive. This compound registered an MFC100 in data set [6] of 5 µg/mL (≈ 7.27 µM). Besides, the IC50 in [6] worked out at 4.06 µg/mL (≈ 5.9 µM). Moreover, in data set [6], the MIC was determined as 5 µg/mL (≈ 7.27 µM). Also, the Activity in data set [7], in data set [8], in [9], in data set [10], in data set [11] and in data set [12] was over 10 µg/mL in each case. Also, the selectivity ratio in data set [13], in data set [14], in [15], in data set [16], in data set [17] and in data set [18] was over 2.5 in each case. The same compound yielded a Retention_time in data set [19] of 13.59 min.
Turning to `COC(=O)[C@H](CCCNC(=N)N)NC(=O)[C@H](Cc1c[nH]c(-c2ccc(C(C)(C)C)cc2)n1)NC(=O)[C@H](CCCNC(=N)N)NC(=O)OC(C)(C)C`, the result in data set [1], in data set [2], in data set [3], in data set [4] and in data set [5] was inactive. The compound further displayed an MFC100 in [6] of 1.25 µg/mL (≈ 1.75 µM). The compound also registered an IC50 in data set [6] of 0.71 µg/mL (≈ 0.995 µM). The MIC in data set [6] was 1.25 µg/mL (≈ 1.75 µM). Besides, the Activity in data set [7], in data set [8], in [9], in data set [10], in [11] and in [12] was over 10 µg/mL in each case. Further, the selectivity ratio in data set [13], in data set [14], in data set [15], in data set [16], in [17] and in [18] was over 14.1 each time. In addition, in data set [19], the Retention_time was found to be 20.91 min.

As a reminder, the IC50 is the point on the concentration scale where inhibition reaches its midpoint. As usually defined, the MIC is the smallest concentration in the dilution series that meets the test's criterion for growth inhibition.
